Data reported in ChEMBL document CHEMBL5120805, “Autoxidation of a C2-Olefinated Dihydroartemisinic Acid Analogue to Form an Aromatic Ring: Application to Serrulatene Biosynthesis” (2022).
≈ marks a conversion by molar mass, not a printed value.

How the values were obtained:
Type in all cases: functional
Cryptococcus neoformans = assay: Antimicrobial activity against Cryptococcus neoformans H99 assessed as reduction in […] growth and measured for 48 hrs by resazurin dye based broth microdilution method
Outline: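 Cells from overnight growth diluted to ~1 × 10^5 CFU/mL in sabouraud dextrose broth. Compounds from 10 mg/mL DMSO stocks tested at 0.048–100 μg/mL. Plates incubated standing at 37 °C for 48 h, then resazurin added for a further 24 h. MIC taken from colour change.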

Pseudomonas aeruginosa = assay: Antimicrobial activity against Pseudomonas aeruginosa PA14 assessed as reduction in bacterial growth and measured for 24 hrs by resazurin dye based broth microdilution method
Outline: (§1)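 Overnight cultures diluted to ~1 × 10^5 CFU/mL and exposed to compounds (DMSO stocks at 10 mg/mL) over 0.048–100 μg/mL final. Incubated standing in lysogeny broth at 37 °C for 24 h. Resazurin then added, 1 h further incubation, and MIC read from colour change.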

Staphylococcus aureus = assay: Antimicrobial activity against Staphylococcus aureus JE2 ssessed as reduction in bacterial growth and measured for 24 hrs by resazurin dye based broth microdilution method; outline: as §1

CC1=C[C@H]2[C@@H](C=C1)[C@H](C)CC[C@H]2[C@@H](C)CO
MIC (Cryptococcus neoformans): 25 µg/mL (≈ 113 µM)
MIC (Pseudomonas aeruginosa): > 100 µg/mL
MIC (Staphylococcus aureus): 50 µg/mL (≈ 227 µM)

O=C(O)c1cn(C2CC2)c2cc(N3CCNCC3)c(F)cc2c1=O [CIPROFLOXACIN]
MIC (Pseudomonas aeruginosa): < 0.04 µg/mL
MIC (Staphylococcus aureus): 12.5 µg/mL (≈ 37.7 µM)

Cc1ccc2c(c1)C([C@@H](C)CO)=CC[C@H]2C
MIC (Cryptococcus neoformans): 50 µg/mL (≈ 231 µM)
MIC (Pseudomonas aeruginosa): > 100 µg/mL
MIC (Staphylococcus aureus): 100 µg/mL (≈ 462 µM)

CC1=C[C@H]2[C@@H](CC1)[C@H](C)CC[C@H]2[C@@H](C)C(=O)O
MIC (Cryptococcus neoformans): 25 µg/mL (≈ 106 µM)
MIC (Pseudomonas aeruginosa): > 100 µg/mL
MIC (Staphylococcus aureus): 100 µg/mL (≈ 423 µM)

CC1=C[C@H]2[C@@H](CC1)[C@H](C)CC[C@H]2[C@@H](C)CCCO
MIC (Cryptococcus neoformans): > 100 µg/mL
MIC (Pseudomonas aeruginosa): > 100 µg/mL
MIC (Staphylococcus aureus): 12.5 µg/mL (≈ 49.9 µM)

CC1=C[C@H]2[C@@H](CC1)[C@@H]([C@H](C)C(=O)OCc1cn(CCOCCOCCOCNS(=O)(=O)c3ccc(C4=c5cc6c7c(c5Oc5c4cc4c8c5CCCN8CCC4)CCC[N+]=7CCC6)c(S(=O)(=O)[O-])c3)nn1)CC[C@@H]2C
MIC (Cryptococcus neoformans): > 50 µg/mL
MIC (Pseudomonas aeruginosa): > 50 µg/mL
MIC (Staphylococcus aureus): > 50 µg/mL

CC1=C[C@H]2[C@@H](C=C1)[C@H](C)CC[C@H]2[C@@H](C)CCCO
MIC (Cryptococcus neoformans): > 100 µg/mL
MIC (Pseudomonas aeruginosa): > 100 µg/mL
MIC (Staphylococcus aureus): 50 µg/mL (≈ 201 µM)

COC=CC[C@H](C)[C@@H]1CC[C@@H](C)[C@@H]2CCC(C)=C[C@@H]21 (mixture of isomers)
MIC (Cryptococcus neoformans): > 100 µg/mL
MIC (Pseudomonas aeruginosa): > 100 µg/mL
MIC (Staphylococcus aureus): > 100 µg/mL

GENTAMICIN
MIC (Cryptococcus neoformans): 6.25 µg/mL
MIC (Pseudomonas aeruginosa): 0.39 µg/mL
MIC (Staphylococcus aureus): 6.25 µg/mL

COC=C[C@H](C)[C@@H]1CC[C@@H](C)[C@@H]2CCC(C)=C[C@@H]21 (mixture of isomers)
MIC (Cryptococcus neoformans): 50 µg/mL
MIC (Pseudomonas aeruginosa): > 100 µg/mL
MIC (Staphylococcus aureus): 12.5 µg/mL

C[C@@H]1[C@H](O)[C@@H](C)/C=C/C=C/C=C/C=C/C=C/C=C/C=C/[C@H](O[C@@H]2O[C@H](C)[C@@H](O)[C@H](N)[C@@H]2O)C[C@@H]2O[C@](O)(C[C@@H](O)C[C@@H](O)[C@H](O)CC[C@@H](O)C[C@@H](O)CC(=O)O[C@H]1C)C[C@H](O)[C@H]2C(=O)O [AMPHOTERICIN B]
MIC (Cryptococcus neoformans): < 0.048 µg/mL

CC(C)=CCC[C@H](C)[C@@H]1CC[C@@H](C)c2ccc(C)cc21
MIC (Cryptococcus neoformans): > 100 µg/mL
MIC (Pseudomonas aeruginosa): > 100 µg/mL
MIC (Staphylococcus aureus): > 100 µg/mL

CC1=CC2=C([C@@H](C)C(=O)O)CC[C@@H](C)[C@@H]2CC1
MIC (Cryptococcus neoformans): > 100 µg/mL
MIC (Pseudomonas aeruginosa): > 100 µg/mL
MIC (Staphylococcus aureus): > 100 µg/mL

C#COC(=O)[C@H](C)[C@@H]1CC[C@@H](C)[C@@H]2CCC(C)=C[C@@H]21
MIC (Cryptococcus neoformans): > 100 µg/mL
MIC (Pseudomonas aeruginosa): > 100 µg/mL
MIC (Staphylococcus aureus): > 100 µg/mL

CC1=C[C@H]2[C@@H](C=C1)[C@H](C)CC[C@H]2[C@@H](C)C=O
MIC (Cryptococcus neoformans): > 100 µg/mL
MIC (Pseudomonas aeruginosa): > 100 µg/mL
MIC (Staphylococcus aureus): > 100 µg/mL

Cc1ccc2c(c1)[C@H]([C@@H](C)C(=O)O)CC[C@H]2C
MIC (Cryptococcus neoformans): 100 µg/mL (≈ 430 µM)
MIC (Pseudomonas aeruginosa): > 100 µg/mL
MIC (Staphylococcus aureus): > 100 µg/mL

CC(=O)OCCC[C@H](C)[C@@H]1CC[C@@H](C)[C@@H]2C[C@@H](O)C(C)=C[C@@H]21
MIC (Cryptococcus neoformans): 25 µg/mL (≈ 81 µM)
MIC (Pseudomonas aeruginosa): > 100 µg/mL
MIC (Staphylococcus aureus): > 100 µg/mL

CC1=C[C@H]2[C@@H](CC1)[C@H](C)CC[C@H]2[C@@H](C)C=O
MIC (Cryptococcus neoformans): 12.5 µg/mL (≈ 56.7 µM)
MIC (Pseudomonas aeruginosa): > 100 µg/mL
MIC (Staphylococcus aureus): > 100 µg/mL

CO[C@@H]1[C@@H](OC(N)=O)[C@@H](O)[C@H](Oc2ccc3c(O)c(NC(=O)c4ccc(O)c(CC=C(C)C)c4)c(=O)oc3c2C)OC1(C)C [NOVOBIOCIN]
MIC (Staphylococcus aureus): < 0.19 µg/mL

CC1=C[C@H]2[C@@H](CC1)[C@H](C)CC[C@H]2[C@@H](C)CCC=O
MIC (Cryptococcus neoformans): > 100 µg/mL
MIC (Pseudomonas aeruginosa): > 100 µg/mL
MIC (Staphylococcus aureus): > 100 µg/mL

CC1C[C@@H]2OO[C@H]1[C@@H]1[C@H]([C@@H](C)C(=O)O)CC[C@@H](C)[C@@H]12 (stereo partly specified)
MIC (Cryptococcus neoformans): > 100 µg/mL
MIC (Pseudomonas aeruginosa): > 100 µg/mL
MIC (Staphylococcus aureus): > 100 µg/mL

CC1=C[C@H]2[C@@H](C=C1)[C@H](C)CC[C@H]2[C@@H](C)C(=O)O
MIC (Cryptococcus neoformans): 100 µg/mL (≈ 427 µM)
MIC (Pseudomonas aeruginosa): > 100 µg/mL
MIC (Staphylococcus aureus): > 100 µg/mL

CC(C)=CC=C[C@H](C)[C@@H]1CC[C@@H](C)c2ccc(C)cc21
MIC (Cryptococcus neoformans): > 100 µg/mL
MIC (Pseudomonas aeruginosa): > 100 µg/mL
MIC (Staphylococcus aureus): > 100 µg/mL

Cc1ccc2c(c1)[C@H]([C@@H](C)CO)CC[C@H]2C
MIC (Cryptococcus neoformans): ≥ 100 µg/mL
MIC (Pseudomonas aeruginosa): > 100 µg/mL
MIC (Staphylococcus aureus): > 100 µg/mL

C[C@@H]1CC[C@H]2[C@@H](C)C(=O)O[C@@H]3O[C@@]4(C)CC[C@@H]1[C@]32OO4 [ARTEMISININ]
MIC (Cryptococcus neoformans): 100 µg/mL (≈ 354 µM)
MIC (Pseudomonas aeruginosa): > 100 µg/mL
MIC (Staphylococcus aureus): > 100 µg/mL

Cc1ccc2c(c1)[C@H]([C@@H](C)C=O)CC[C@H]2C
MIC (Cryptococcus neoformans): 100 µg/mL (≈ 462 µM)
MIC (Pseudomonas aeruginosa): > 100 µg/mL
MIC (Staphylococcus aureus): > 100 µg/mL

CC(=O)OCCC[C@H](C)[C@@H]1CC[C@@H](C)[C@@H]2CCC(C)=C[C@@H]21
MIC (Cryptococcus neoformans): 12.5 µg/mL (≈ 42.7 µM)
MIC (Pseudomonas aeruginosa): > 100 µg/mL
MIC (Staphylococcus aureus): > 100 µg/mL
